Source: ChEMBL document CHEMBL1240433, “Design, synthesis, and antitubercular evaluation of novel series of 3-benzofuran-5-aryl-1-pyrazolyl-pyridylmethanone and 3-benzofuran-5-aryl-1-pyrazolylcarbonyl-4-oxo-naphthyridin analogs” (Eur J Med Chem, 2010)
≈ marks a conversion by molar mass, not a printed value.

The compounds below were run on Mycobacterium tuberculosis (assay: Antitubercular activity against multidrug-resistant Mycobacterium tuberculosis H37Rv after 6 weeks).
Format: functional
How it was run: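 Lowenstein-Jensen slope assay. DMSO stocks of 250 and 10 µg/mL were each mixed 0.8 mL into 7.2 mL L.J. medium, then inspissated at 75-80 °C for 3 days. A loopful of culture was dispersed with glass beads in sterile water by vortexing for 2 min and streaked onto the slopes. DMSO-only and drug-free media served as controls. Bacterial counts were read after 6 weeks at 37 °C.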
`O=C(c1ccncc1)N1N=C(c2cc3ccccc3o2)CC1c1ccccc1` (stereo not given) showed an MIC of 9.5 µg/mL (≈ 25.9 µM).
Work on `CCn1cc(C(=O)N2N=C(c3cc4ccccc4o3)CC2c2ccc(OC)cc2)c(=O)c2ccc(C)nc21` (stereo not given) yielded an MIC of 8.5 µg/mL (≈ 16.8 µM).
In the case of `O=C(c1ccncc1)N1N=C(c2cc3ccccc3o2)CC1c1ccc(Cl)cc1` (stereo not given), the MIC was 10.6 µg/mL (≈ 26.4 µM).
With `O=C(c1ccncc1)N1N=C(c2cc3ccccc3o2)CC1c1ccccc1O` (stereo not given) the MIC was 6.2 µg/mL (≈ 16.2 µM).
With `CCn1cc(C(=O)N2N=C(c3cc4ccccc4o3)CC2c2cccc([N+](=O)[O-])c2)c(=O)c2ccc(C)nc21` (stereo not given) the MIC was 3.7 µg/mL (≈ 7.09 µM).
`CCn1cc(C(=O)N2N=C(c3cc4ccccc4o3)CC2c2ccccc2O)c(=O)c2ccc(C)nc21` (stereo not given) showed an MIC of 6.4 µg/mL (≈ 13 µM).
`O=C(c1ccncc1)N1N=C(c2cc3ccccc3o2)CC1c1ccccc1[N+](=O)[O-]` (stereo not given) gave an MIC of 7.5 µg/mL (≈ 18.2 µM).
Work on `O=C(c1ccncc1)N1N=C(c2cc3ccccc3o2)CC1c1ccco1` (stereo not given) yielded an MIC of 10.4 µg/mL (≈ 29.1 µM).
In the case of `O=C(c1ccncc1)N1N=C(c2cc3ccccc3o2)CC1c1ccccc1Cl` (stereo not given), the MIC was 9.5 µg/mL (≈ 23.6 µM).
`CO[C@H]1/C=C/O[C@@]2(C)Oc3c(C)c(O)c4c(O)c(c(/C=N/N5CCN(C)CC5)c(O)c4c3C2=O)NC(=O)/C(C)=C\C=C\[C@H](C)[C@H](O)[C@@H](C)[C@@H](O)[C@@H](C)[C@H](OC(C)=O)[C@@H]1C` [RIFAMPIN] showed an MIC of 4.2 µg/mL (≈ 5.1 µM).
`CCn1cc(C(=O)N2N=C(c3cc4ccccc4o3)CC2c2ccccc2Cl)c(=O)c2ccc(C)nc21` (stereo not given) gave an MIC of 8.4 µg/mL (≈ 16.4 µM).
`CCn1cc(C(=O)N2N=C(c3cc4ccccc4o3)CC2c2ccc(OC)cc2O)c(=O)c2ccc(C)nc21` (stereo not given) gave an MIC of 5.4 µg/mL (≈ 10.3 µM).
With `CCn1cc(C(=O)N2N=C(c3cc4ccccc4o3)CC2c2ccccc2C(=O)O)c(=O)c2ccc(C)nc21` (stereo not given) the MIC was 7.8 µg/mL (≈ 15 µM).
`COc1ccccc1C1CC(c2cc3ccccc3o2)=NN1C(=O)c1ccncc1` (stereo not given) showed an MIC of 5.7 µg/mL (≈ 14.3 µM).
`CN(C)c1ccc(C2CC(c3cc4ccccc4o3)=NN2C(=O)c2ccncc2)cc1` (stereo not given) gave an MIC of 11.5 µg/mL (≈ 28 µM).
`CCn1cc(C(=O)N2N=C(c3cc4ccccc4o3)CC2c2ccc(Cl)cc2)c(=O)c2ccc(C)nc21` (stereo not given) showed an MIC of 6.3 µg/mL (≈ 12.3 µM).
Compound `COc1ccc(C2CC(c3cc4ccccc4o3)=NN2C(=O)c2ccncc2)cc1` (stereo not given) has an MIC of 5.5 µg/mL (≈ 13.8 µM).
For `O=C(c1ccncc1)N1N=C(c2cc3ccccc3o2)CC1/C=C/c1ccccc1` (stereo not given), the MIC was 7.5 µg/mL (≈ 19.1 µM).
`CCn1cc(C(=O)N2N=C(c3cc4ccccc4o3)CC2/C=C/c2ccccc2)c(=O)c2ccc(C)nc21` (stereo not given) was tested, and the MIC was 7.4 µg/mL (≈ 14.7 µM).
`CCn1cc(C(=O)N2N=C(c3cc4ccccc4o3)CC2c2ccccc2OC)c(=O)c2ccc(C)nc21` (stereo not given) gave an MIC of 8.5 µg/mL (≈ 16.8 µM).
Work on `CCn1cc(C(=O)N2N=C(c3cc4ccccc4o3)CC2c2ccccc2)c(=O)c2ccc(C)nc21` (stereo not given) yielded an MIC of 10.8 µg/mL (≈ 22.7 µM).
Work on `CCn1cc(C(=O)N2N=C(c3cc4ccccc4o3)CC2c2ccc(N(C)C)cc2)c(=O)c2ccc(C)nc21` (stereo not given) yielded an MIC of 10.6 µg/mL (≈ 20.4 µM).
For `CCn1cc(C(=O)N2N=C(c3cc4ccccc4o3)CC2c2ccccc2[N+](=O)[O-])c(=O)c2ccc(C)nc21` (stereo not given), the MIC was 3.6 µg/mL (≈ 6.9 µM).
Compound `O=C(c1ccncc1)N1N=C(c2cc3ccccc3o2)CC1c1cccc([N+](=O)[O-])c1` (stereo not given) has an MIC of 6.9 µg/mL (≈ 16.7 µM).
`CCn1cc(C(=O)N2N=C(c3cc4ccccc4o3)CC2c2ccc(O)cc2)c(=O)c2ccc(C)nc21` (stereo not given) gave an MIC of 3.8 µg/mL (≈ 7.72 µM).
With `O=C(c1ccncc1)N1N=C(c2cc3ccccc3o2)CC1c1ccc(O)cc1` (stereo not given) the MIC was 6.2 µg/mL (≈ 16.2 µM).
Work on `O=C(O)c1ccccc1C1CC(c2cc3ccccc3o2)=NN1C(=O)c1ccncc1` (stereo not given) yielded an MIC of 3.2 µg/mL (≈ 7.78 µM).
For `COc1ccc(C2CC(c3cc4ccccc4o3)=NN2C(=O)c2ccncc2)c(O)c1` (stereo not given), the MIC was 4.5 µg/mL (≈ 10.9 µM).
Compound `CCn1cc(C(=O)N2N=C(c3cc4ccccc4o3)CC2c2ccco2)c(=O)c2ccc(C)nc21` (stereo not given) has an MIC of 8.5 µg/mL (≈ 18.2 µM).
`NNC(=O)c1ccncc1` [ISONIAZID] showed an MIC of 8.5 µg/mL (≈ 62 µM).
